Substrate in data set [1]: C[C@H](C[C@H](N)C(=O)O)C(=O)O
Put plainly: (§1) Binding affinity to human EAAT1 expressed in HEK293 cells in FMP (FLPR) assay. The data set is classed as functional, cell-based. The method, boiled down:
(§2)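 HEK293 cells stably expressing the human transporter, seeded on poly-D-lysine plates in DMEM with 10% dialyzed FBS and G-418 for 16–24 h. Cells washed in Krebs buffer (pH 7.4), then loaded with FMP dye for 30 min at 37 °C. Read at room temperature, excitation 530 nm and emission 560 nm, for up to 1 min after substrate addition. Non-substrate inhibitors were preincubated and tested against 30 μM Glu. Seven-concentration curves from maximal responses, duplicate, at least three times.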

Substrate in data set [2]: N[C@@H](CCC(=O)O)C(=O)O
The data set is described as §1. It is filed as functional, cell-based. Put shortly: as §2

Substrate in data set [3]: N[C@@H](C[C@@H](O)C(=O)O)C(=O)O
The description is as §1. The data set is classed as functional, cell-based. Put shortly: as §2

Substrate in data set [4]: N[C@@H](C[C@H](O)C(=O)O)C(=O)O
Described as §1. It is filed as functional, cell-based. The method, boiled down: as §2

Substrate in data set [5]: N[C@@H](CCC(=O)O)C(=O)O
Put plainly: (§3) Binding affinity to human EAAT3 expressed in HEK293 cells in FMP (FLPR) assay. It is filed as functional, cell-based. The method, boiled down:
as §2

Substrate in data set [6]: N[C@@H](C[C@H](O)C(=O)O)C(=O)O
Described as §3. It is filed as functional, cell-based. Put shortly: as §2

Data set [7] deals with Excitatory amino acid transporter 3 (Homo sapiens) (UniProt P43005). Put plainly: Binding affinity to human EAAT3 expressed in HEK293 cells in FMP (FLPR) assay.

B1: Excitatory amino acid transporter 1 (Homo sapiens), P43003 (protein)
chain: MTKSNGEEPKMGGRMERFQQGVRKRTLLAKKKVQNITKEDVKSYLFRNAFVLLTVTAVIVGTILGFTLRPYRMSYREVKYFSFPGELLMRMLQMLVLPLIISSLVTGMAALDSKASGKMGMRAVVYYMTTTIIAVVIGIIIVIIIHPGKGTKENMHREGKIVRVTAADAFLDLIRNMFPPNLVEACFKQFKTNYEKRSFKVPIQANETLVGAVINNVSEAMETLTRITEELVPVPGSVNGVNALGLVVFSMCFGFVIGNMKEQGQALREFFDSLNEAIMRLVAVIMWYAPVGILFLIAGKIVEMEDMGVIGGQLAMYTVTVIVGLLIHAVIVLPLLYFLVTRKNPWVFIGGLLQALITALGTSSSSATLPITFKCLEENNGVDKRVTRFVLPVGATINMDGTALYEALAAIFIAQVNNFELNFGQIITISITATAASIGAAGIPQAGLVTMVIVLTSVGLPTDDITLIIAVDWFLDRLRTTTNVLGDSLGAGIVEHLSRHELKNRDVEMGNSVIEENEMKKPYQLIAQDNETEKPIDSETKM
Consider B1, for which the Michaelis constant (Km) – broadly, the substrate concentration at which the rate is half of its maximum – in data set [1] turned out to be 13 µM; in data set [2] it was 9.2 µM; in data set [3], 1000 µM; in data set [4], 140 µM.

B2: Excitatory amino acid transporter 3 (Homo sapiens), P43005 (protein)
chain: MGKPARKGCEWKRFLKNNWVLLSTVAAVVLGITTGVLVREHSNLSTLEKFYFAFPGEILMRMLKLIILPLIISSMITGVAALDSNVSGKIGLRAVVYYFCTTLIAVILGIVLVVSIKPGVTQKVGEIARTGSTPEVSTVDAMLDLIRNMFPENLVQACFQQYKTKREEVKPPSDPEMNMTEESFTAVMTTAISKNKTKEYKIVGMYSDGINVLGLIVFCLVFGLVIGKMGEKGQILVDFFNALSDATMKIVQIIMCYMPLGILFLIAGKIIEVEDWEIFRKLGLYMATVLTGLAIHSIVILPLIYFIVVRKNPFRFAMGMAQALLTALMISSSSATLPVTFRCAEENNQVDKRITRFVLPVGATINMDGTALYEAVAAVFIAQLNDLDLGIGQIITISITATSASIGAAGVPQAGLVTMVIVLSAVGLPAEDVTLIIAVDWLLDRFRTMVNVLGDAFGTGIVEKLSKKELEQMDVSSEVNIVNPFALESTILDNEDSDTKKSYVNGGFAVDKSDTISFTQTSQF
Take B2: the values for the Michaelis constant (Km) in data set [5], in data set [6] and in data set [7] were 25 µM, 81 µM and 1000 µM, respectively.

For the origin of these results see ChEMBL document CHEMBL1141219, “Chemoenzymatic synthesis of a series of 4-substituted glutamate analogues and pharmacological characterization at human glutamate transporters subtypes 1-3” (J Med Chem, 2005).
